Assay results: BindingDB's records for doi:10.1021/jm960245f (University of Maryland, 1996)

Assays:
[1] = target: T1, Steroid 17-alpha-hydroxylase/17,20 lyase (Homo sapiens, UniProt P05093); test: Inhibition of human testicular 17-alpha-hydroxylase
T1 sequence (P05093 whole entry): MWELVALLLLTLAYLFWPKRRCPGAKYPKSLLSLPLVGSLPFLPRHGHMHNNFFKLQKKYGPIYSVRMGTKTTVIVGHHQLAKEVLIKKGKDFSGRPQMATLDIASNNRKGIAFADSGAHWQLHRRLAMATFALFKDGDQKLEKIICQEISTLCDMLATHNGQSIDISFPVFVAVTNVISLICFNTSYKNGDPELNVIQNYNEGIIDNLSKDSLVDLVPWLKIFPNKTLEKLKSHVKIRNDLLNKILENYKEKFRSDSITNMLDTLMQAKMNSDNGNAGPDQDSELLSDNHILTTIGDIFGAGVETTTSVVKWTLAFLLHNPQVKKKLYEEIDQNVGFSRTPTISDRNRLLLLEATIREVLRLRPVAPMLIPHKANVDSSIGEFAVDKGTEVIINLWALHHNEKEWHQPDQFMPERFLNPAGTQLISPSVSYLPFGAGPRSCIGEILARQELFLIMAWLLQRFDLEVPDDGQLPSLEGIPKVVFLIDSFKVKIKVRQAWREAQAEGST
Summary of the method: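 Human testicular microsomes (ca. 90 μg protein; from orchidectomy patients, stored at –70 °C, diluted in 0.1 M phosphate buffer) incubated with [7-3H]pregnenolone (400 nM) plus NADPH-generating system in phosphate buffer pH 7.4 under oxygen, 5 min, 34 °C, at four to five inhibitor concentrations. Reverse-phase HPLC with radioactivity counting; activity = conversion to 17α-hydroxypregnenolone plus DHEA. IC50 by nonlinear regression; duplicates, repeated at least once.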

[2] = target: T1, Steroid 17-alpha-hydroxylase/17,20 lyase; test: Inhibition of human testicular steroid 17-alpha-hydroxylase
Summary of the method: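 Human testicular microsomes (orchidectomy tissue from untreated prostatic cancer patients, ca. 90 μg protein) incubated with [7-³H]pregnenolone (400 nM) plus NADPH-generating system in pH 7.4 phosphate buffer under oxygen, 5 min, 34 °C, with four to five inhibitor concentrations. Reverse-phase HPLC with radioactivity counting; activity = conversion to 17α-hydroxypregnenolone plus DHEA. Duplicates, repeated at least once; IC50 by nonlinear regression.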

| IC50 [1] | IC50 [2] | SMILES |
| --- | --- | --- |
| 5.98 µM | – | C[C@@H](CN=O)[C@H]1CC[C@H]2[C@@H]3CCC4=CC(=O)CC[C@]4(C)[C@H]3CC[C@]12C |
| 9.98 µM | – | CC(N=N)[C@H]1CC[C@H]2[C@@H]3CC=C4C[C@@H](O)CC[C@]4(C)[C@H]3CC[C@]12C (stereo partly drawn) |
| – | 530 nM | CC(N=O)C1CCC2C3CC=C4C[C@@H](O)CC[C@]4(C)C3CC[C@]12C (stereo partly drawn) [1-((3S,10R,13S)-3-Hydroxy-10,13-dimethyl-2,3,4,7,8,9,10,11,12,13,14,15,16,17-tetradecahydro-1H-cyclopenta[a]phenanthren-17-yl)-ethanone oxime] |
